# Source: PubChem BioAssay
# In the library only some 1.9% were active in any assay of this set; here they are far more common.
# TDP2 absorb = human TDP2 enzyme inhibitors, primary screen, biochemical, epi absorbance, recombinant enzyme; inhibition, % at 12.8 µM; T5PNP hydrolysis, p-nitrophenol absorbance 415 nm; Tyrosyl-DNA phosphodiesterase 2 (Homo sapiens), O95551; 0.34% of 370,000 active;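 active = inhibition above the mean of all tested compounds plus 3 SD, set per campaign, cut at about 25% in these data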;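 also: 0% = DMSO with enzyme and 100% = buffer with substrate but no TDP2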
#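 Evaluation: % inhibition relative to enzyme-containing and enzyme-free wells. Material: recombinant human TDP2. Benchmarks: enzyme-free and DMSO wells. Timing: enzyme reaction with compound for 2 h at 37 °C. Compound dosing: 12.8 µM only. Measured by: p-Nitrophenol epi absorbance. Reagent: T5PNP substrate at 5 mM, a TopII-DNA adduct mimic. Replication: single well per compound.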
# UHRF1 binding = UHRF1 methylated DNA binding inhibitors, primary screen, counter-screen for MBD2 inhibitor project, biochemical, TR-FRET, human UHRF1, single concentration; E3 ubiquitin-protein ligase UHRF1 (Homo sapiens), Q96T88; UHRF1 binding to methylated oligo; inhibition, % at 4.4 µM; 0.75% of 370,000 active; AID 687016, 2013; in the data active = inhibition above about 21%;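 also: UHRF1 SRA domain binding a hemimethylated CpG hairpin DNA probe; 0% = median of test compound wells and 100% = reference inhibitor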
# Rin1 Abl inh = inhibitors of Rin1-Abl protein binding, primary screen, biochemical, TR-FRET; inhibition, % at 7.35 µM; AID 588664, 2011; Tyrosine-protein kinase ABL1 (Homo sapiens) + Ras and Rab interactor 1 (Homo sapiens), …; 0.4% of 360,000 active; in the data active = inhibition above about 5%, passing the limit was not always enough
# LEDGF integ inh = blockers of LEDGF/p75-dependent integrase strand transfer – biochemical, TR-FRET, high throughput, primary screen; inhibition, % at 3.7 µM; HIV-1 integrase (with human LEDGF/p75); 0.64% of 370,000 active; AID 743269, 2014; TR-FRET IN-LEDGF/p75 DNA integration, Eu/Cy5;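 active = inhibition above the screen-wide mean plus 3 SD, cut at about 13% in these data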;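 also: signal is the Cy5 over europium emission ratio at 671 and 618 nm; 0% = plate median of compound wells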
# MBD2 DNA inh = inhibitors of MBD2 binding to methylated DNA, primary screen, biochemical, TR-FRET, DNA-binding domain, human; Methyl-CpG-binding domain protein 2 (Homo sapiens), Q9UBB5; MBD2 binding to methylated oligonucleotide; inhibition, % at 4.4 µM; 0.31% of 370,000 active; in the data active = inhibition above about 13%
# TDP2 inh conf = human TDP2 enzyme inhibitors, retest, confirmation, biochemical, epi absorbance, recombinant enzyme; inhibition, % at 12.8 µM; absorbance read-out; shares compounds with TDP2 absorb; AID 743263, 2014; 22% of 1,100 active; in the data active = inhibition above about 25%;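 also: 0% = vehicle with enzyme and 100% = no enzyme buffer only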
# * marks the source's active call; other numbers are inactive results; . = no result shown.
SMILES,TDP2 absorb,UHRF1 binding,Rin1 Abl inh,LEDGF integ inh,MBD2 DNA inh,TDP2 inh conf
CCOC(=O)C1=C(C)NC2(O)c3ccccc3C(=O)C12O (configuration not stated),47*,-5,5,7,-12,25*
Cc1ccc(NC(=O)CCSc2nnc(C)o2)cc1,28*,-3,2,0,-7,6
COc1cccc(C2/C(=C(\O)c3ccc4c(c3)OCCO4)C(=O)C(=O)N2CC2CCCO2)c1 (configuration not stated),35*,-2,-1,1,0,3
Cc1ccccc1C(=O)N[C@@H](Cc1cccnc1)C(=O)N1CCC[C@H]1C(=O)NCCc1ccccc1Cl,3,-1,.,-2,4,.
CC(C)(C)n1nnnc1C(c1ccc(F)cc1)N(Cc1ccc(F)cc1)Cc1ccco1 (configuration not stated),-1,1,0,4,-4,.
COc1ccc(CCNC(=O)Nc2ccc3c(c2)[C@@]2(CC(=O)N(CC(C)C)C2c2ccccc2)C(=O)N3C)cc1OC (some centres not stated),7,-1,.,-3,4,.
CCOc1ccccc1NC(=O)CCS(=O)(=O)c1ccc(OC)cc1,-6,1,4,0,5,.
CCc1ccc(NC(=O)Nc2cc(C(=O)NCC3CCCO3)ccc2N2CC3CC(C2)c2cccc(=O)n2C3)cc1 (configuration not stated),25*,-2,3,3,-2,2
O=C(O)c1ccc(NS(=O)(=O)c2cc(Cl)ccc2Cl)cc1O,29*,-1,0,2,-1,9
CC(C)C(NS(=O)(=O)c1cccc2nsnc12)C(=O)NC1CCCCC1C (configuration not stated),.,.,1,.,.,.
COc1cccc(C(=O)N(CCN2CCOCC2)Cc2ccc(OC)c(OC)c2)c1,-14,1,.,5,3,.
COc1c(F)c(F)cc2c(=O)c(C(=O)O)cn(C3CC3)c12,26*,-2,0,-3,0,1
Cc1[nH][nH]c(=O)c1C(c1ccc(-c2ccc(C(=O)O)cc2)o1)c1c(C)[nH][nH]c1=O,60*,11,7,5,0,32*
Oc1cccc(/C=N/Nc2ccc(Cl)nn2)c1,0,-3,-5,1,4,.
COCCOC(=O)C1=C(C)NC2(O)c3ccccc3C(=O)C12O (configuration not stated),46*,-12,4,-15,-4,8
Cc1c(NC(=O)C(C)OC(=O)c2ccc([N+](=O)[O-])s2)c(=O)n(-c2ccccc2)n1C (configuration not stated),44*,-2,1,8,5,32*
C/C=C(\C)C(=O)Nc1cccc(C2=NOC3(C2)C[C@@H](C(N)=O)N(C(=O)c2ccccc2C(=O)c2ccccc2)C3)c1 (some centres not stated),0,-1,0,0,4,.
O=C(NCc1ccncc1)c1ccc(Br)cc1,11,-3,-3,0,0,.
CCOc1cc(C=NN2CCN(Cc3ccc(C)cc3)CC2)ccc1O,1,-1,.,-5,7,.
Cc1ccc(-n2nc(C)c3c2OC(N)=C(C#N)C3c2ccccc2F)cc1 (configuration not stated),26*,-9,1,3,-4,-3
CSC1=NC(=O)/C(=C\c2cccc3ccccc23)S1,25*,-4,-2,4,-3,0
CC(CCc1ccccc1)NC(=O)CNC(=O)N1CC(=O)Nc2ccccc21 (configuration not stated),25*,0,3,3,1,9
Cc1cccc(N2CC(C(=O)Nc3ccc(S(=O)(=O)N4CCOCC4)cc3)CC2=O)c1C (configuration not stated),-11,-3,0,-3,-2,.
COC(=O)Cc1ccc(NC(=S)NCCCN2CCOCC2)cc1,2,5,0,-5,-2,.
Cc1ccccc1C(=O)N[C@H](C(=O)N1CCC[C@H]1C(=O)NCCc1ccccc1Cl)c1ccccc1,11,-2,.,-2,2,.
SMILES,TDP2 absorb,UHRF1 binding,Rin1 Abl inh,LEDGF integ inh,MBD2 DNA inh,TDP2 inh conf
Cc1c[nH]c2cccc(-c3ccc(Cl)cc3Cl)c12,-2,-1,.,8,1,.
Cc1cc(C(=O)NCc2cccs2)no1,-2,6,1,-2,0,.
C/C(=N\NC(=O)CCCCCNC(=O)c1ccccc1)c1ccccc1O,-8,2,-2,0,0,.
O=C1C=C(Nc2ccccc2C(=O)O)c2ccccc2C1=O,46*,-7,-7,10,-9,50*
Cc1ccccc1OCC(O)CN1CCN(CC(O)COc2ccccc2C)C(C)C1 (configuration not stated),26*,5,4,2,-3,5
Cc1nn(CCC#N)c(N)c1C1(O)C(=O)Nc2c(Cl)cc(Cl)cc21 (configuration not stated),26*,-4,-2,-1,-1,4
COc1cccc(N2CCN(C(=O)CSc3nc4ncccc4[nH]3)CC2)c1,0,-1,.,-1,1,.
O=C(O)CN1C(=O)/C(=C/c2ccc(SCc3ccccc3)o2)SC1=S,26*,8,-1,11,-1,3
COC(=O)C[C@@H]1CC[C@H]2[C@H](COc3ccc(NC(=O)c4cccc(C(F)(F)F)c4)cc3C(=O)N2C)O1,1,-1,.,0,1,.
Cc1cc(C)c(NC(=O)CSc2nnc(CN3CCOCC3)n2C)c(C)c1,26*,3,5,-1,-4,9
Cc1nn(-c2ccccc2)c2c1C(c1c(C)[nH]c(C#N)c1C)C(C#N)=C(N)O2 (configuration not stated),35*,1,6,4,-9,-2
Cc1ccc(S(=O)(=O)N(C)CC(=O)Nc2cccc(C)n2)cc1,80*,-1,6,-1,0,7
CC(C)(C)OC(=O)NC(Cc1ccccc1)C(=O)NCCCC(=O)O (configuration not stated),12,-3,0,-3,0,.
Cc1ccc(C(=O)N/C(=C\c2ccc(-c3ccccc3[N+](=O)[O-])o2)C(=O)NCCN(C)C)cc1,25*,-8,1,2,-11,19
CC(C)(C)NC(=O)C(=O)NC(=O)c1c(F)cccc1Cl,43*,0,.,0,4,-5
O=c1cc(-c2ccc(O)cc2)oc2c([C@@H]3O[C@H](CO)[C@@H](O)[C@H](O)[C@H]3O)c(O)c([C@@H]3O[C@H](CO)[C@@H](O)[C@H](O)[C@H]3O)c(O)c12,5,-4,1,-3,-2,.
